Data published in ChEMBL document CHEMBL1649427, “Inactivation of the glycoside hydrolase NagZ attenuates antipseudomonal beta-lactam resistance in Pseudomonas aeruginosa” (Antimicrob Agents Chemother, 2009).
In brackets after ≈: the same amount, converted by molar mass.

Assays:
Pseudomonas aeruginosa [1] = assay: Antimicrobial activity against Pseudomonas aeruginosa PAO1 harboring deltaampD::lox deltaampDh2::lox delta ampDh3::lox after 18 hrs by Etest; type: functional; details: PAO1, 18 h
How it was run: (§1)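 Etest strips on Mueller-Hinton agar plates, run per the manufacturer's recommendations; MICs determined in triplicate.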

Pseudomonas aeruginosa [2] = assay: Antimicrobial activity against Pseudomonas aeruginosa PAO1 harboring deltaampD::lox deltaampDh2::lox deltaampDh3::lox deltanagZ::Gm after 18 hrs by Etest; type: functional; details: PAO1, 18 h; how it was run: as §1
Pseudomonas aeruginosa [3] = assay: Antimicrobial activity against nagZ gene-deficient Pseudomonas aeruginosa PAO1 after 18 hrs by Etest; type: functional; details: PAO1, 18 h
How it was run: (§2)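 Strains are P. aeruginosa PAO1 and its insertional nagZ-inactivated derivative. MICs were read from Etest strips on Mueller-Hinton agar, following the manufacturer's recommendations. Each determination was done in triplicate.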

Pseudomonas aeruginosa [4] = assay: Antimicrobial activity against Pseudomonas aeruginosa PAO1 after 18 hrs by Etest; type: functional; details: PAO1, 18 h; how it was run: as §2
[5] = target: Beta-lactamase (Pseudomonas aeruginosa (strain ATCC 15692 / PAO1 / 1C / PRS 101 / LMG12228)) (UniProt P24735); assay: Activity of beta-lactamase AmpC in Pseudomonas aeruginosa PAO1 assessed as nitrocefin hydrolysis after 3 hrs by spectrophotometric analysis
Sequence of Beta-lactamase (Pseudomonas aeruginosa (strain ATCC 15692 / PAO1 / 1C / PRS 101 / LMG12228)) (P24735 27-397 limits assumed): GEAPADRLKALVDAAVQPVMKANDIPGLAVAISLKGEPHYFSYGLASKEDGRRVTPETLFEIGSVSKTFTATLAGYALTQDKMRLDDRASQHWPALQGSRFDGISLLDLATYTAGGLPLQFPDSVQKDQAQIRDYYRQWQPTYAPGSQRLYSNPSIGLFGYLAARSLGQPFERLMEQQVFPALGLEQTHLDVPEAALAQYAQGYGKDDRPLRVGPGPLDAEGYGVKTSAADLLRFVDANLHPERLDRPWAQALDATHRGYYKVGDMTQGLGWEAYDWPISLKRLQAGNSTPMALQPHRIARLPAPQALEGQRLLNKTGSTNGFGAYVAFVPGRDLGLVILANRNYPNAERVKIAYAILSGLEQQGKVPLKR
How it was run: (§3)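 Strains grown in Mueller-Hinton broth at 37°C to OD600 ~0.5, then cultured 3 h at 37°C with 50 μg/ml cefoxitin (induced) or without. Crude sonic lysates assayed in triplicate at 37°C by continuous assay: nitrocefin (initial 100 μM) hydrolysis followed at 485 nm for 5 min. Specific activity expressed as nmol nitrocefin hydrolyzed/min/mg protein.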

[6] = target: Beta-lactamase (Pseudomonas aeruginosa (strain ATCC 15692 / PAO1 / 1C / PRS 101 / LMG12228)) (UniProt P24735); assay: Activity of beta-lactamase AmpC in Pseudomonas aeruginosa PAO1 harboring deltaampD::lox deltaampDh2::lox deltaampDh3::lox assessed as nitrocefin hydrolysis after 3 hrs by spectrophotometric analysis; how it was run: as §3
Pseudomonas aeruginosa [7] = assay: Antimicrobial activity against Pseudomonas aeruginosa PAO1 harboring deltaampD::lox deltaampDh2::lox deltaampDh3::lox after 18 hrs by broth microdilution method; type: functional; details: PAO1, 18 h
How it was run: (§4)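 CLSI broth microdilution in cation-adjusted Mueller-Hinton medium with serial β-lactam dilutions. Each well holds 200 μl broth inoculated with ~10⁴ cells from starter cultures at OD600 ~0.5. Plates shaken at 37°C for 18 h. The MIC is read as the lowest antibiotic concentration showing no growth. Triplicate determinations.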

Pseudomonas aeruginosa [8] = assay: Antimicrobial activity against nagZ gene-deficient Pseudomonas aeruginosa PAO1 after 18 hrs by broth microdilution method; type: functional; details: PAO1, 18 h; how it was run: as §4
[9] = target: Beta-lactamase (Pseudomonas aeruginosa (strain ATCC 15692 / PAO1 / 1C / PRS 101 / LMG12228)) (UniProt P24735); assay: Activity of beta-lactamase AmpC in Pseudomonas aeruginosa nagZ gene-deficient PAO1 assessed as nitrocefin hydrolysis after 3 hrs by spectrophotometric analysis; how it was run: as §3
Pseudomonas aeruginosa [10] = assay: Antimicrobial activity against nagZ gene-deficient Pseudomonas aeruginosa PAO1 harboring wild type nagZ gene after 18 hrs by broth microdilution method; type: functional; details: PAO1, 18 h
Pseudomonas aeruginosa [11] = assay: Antimicrobial activity against nagZ gene-deficient Pseudomonas aeruginosa PAO1 harboring plasmid pUCP27 after 18 hrs by broth microdilution method; type: functional; details: PAO1, 18 h
Pseudomonas aeruginosa [12] = assay: Antimicrobial activity against Pseudomonas aeruginosa PAO1 after 18 hrs by broth microdilution method; type: functional; details: PAO1, 18 h; how it was run: as §4
Pseudomonas aeruginosa [13] = assay: Antimicrobial activity against Pseudomonas aeruginosa PAO1 harboring deltaampD::lox deltaampDh2::lox delta ampDh3::lox after 18 hrs by broth microdilution method; type: functional; details: PAO1, 18 h; how it was run: as §4
[14] = target: Beta-lactamase (Pseudomonas aeruginosa (strain ATCC 15692 / PAO1 / 1C / PRS 101 / LMG12228)) (UniProt P24735); assay: Activity of beta-lactamase AmpC in Pseudomonas aeruginosa PAO1 harboring deltaampD::lox deltaampDh2::lox deltaampDh3::lox deltanagZ::Gm assessed as nitrocefin hydrolysis after 3 hrs by spectrophotometric analysis; how it was run: as §3
Pseudomonas aeruginosa [15] = assay: Antimicrobial activity against nagZ gene-deficient Pseudomonas aeruginosa PAO1 after 18 hrs by Etest in presence of beta-lactamase inhibitor Tazobactam; type: functional; details: PAO1, 18 h; how it was run: as §2
Pseudomonas aeruginosa [16] = assay: Antimicrobial activity against Pseudomonas aeruginosa PAO1 harboring deltaampD::lox deltaampDh2::lox deltaampDh3::lox deltanagZ::Gm after 18 hrs by Etest in presence of beta-lactamase inhibitor Tazobactam; type: functional; details: PAO1, 18 h
Pseudomonas aeruginosa [17] = assay: Antimicrobial activity against Pseudomonas aeruginosa PAO1 after 18 hrs by Etest in presence of beta-lactamase inhibitor Tazobactam; type: functional; details: PAO1, 18 h; how it was run: as §2
Pseudomonas aeruginosa [18] = assay: Ratio of MIC for Pseudomonas aeruginosa PAO1 harboring deltaampD::lox deltaampDh2::lox deltaampDh3::lox deltanagZ::Gm in presence of beta-lactamase inhibitor Tazobactam to MIC for nagZ gene-deficient Pseudomonas aeruginosa PAO1 in presence of beta-lactamase inhibitor Tazobactam; type: functional
Pseudomonas aeruginosa [19] = assay: Antimicrobial activity against Pseudomonas aeruginosa PAO1 harboring deltaampD::lox deltaampDh2::lox delta ampDh3::lox after 18 hrs by Etest in presence of beta-lactamase inhibitor Tazobactam; type: functional; details: PAO1, 18 h
Beta-hexosaminidase = Beta-hexosaminidase (Pseudomonas aeruginosa (strain ATCC 15692 / PAO1 / 1C / PRS 101 / LMG12228), UniProt Q9HZK0); assay: Inhibition of Pseudomonas aeruginosa PAO1 nagZ gene after 1.5 hrs by fluorescence spectrophotometry
Sequence of Beta-hexosaminidase (Q9HZK0 whole entry): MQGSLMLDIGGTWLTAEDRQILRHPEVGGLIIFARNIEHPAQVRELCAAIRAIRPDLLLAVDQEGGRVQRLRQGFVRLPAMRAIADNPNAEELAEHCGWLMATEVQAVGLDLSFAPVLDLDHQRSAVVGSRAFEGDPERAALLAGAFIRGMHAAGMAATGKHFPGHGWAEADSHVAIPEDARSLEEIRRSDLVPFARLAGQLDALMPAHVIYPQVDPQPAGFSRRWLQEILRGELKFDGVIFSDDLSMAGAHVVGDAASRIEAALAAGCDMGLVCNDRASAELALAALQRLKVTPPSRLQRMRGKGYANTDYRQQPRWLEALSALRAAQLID
How it was run: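 Cultures in Mueller-Hinton broth were grown at 37°C to OD600 ~0.5, diluted to 0.25 and grown 1.5 h more. Cells were PBS-washed and sonicated. Lysate protein (15 μg) was incubated with 2 mM 4-MUGlcNAc in PBS pH 7.4 at 37°C for 1–8 h, then quenched with glycine-NaOH pH 10.7. 4-MU fluorescence was read at ex 360/em 450 nm, in triplicate, with heat-denatured lysate controls.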

C[C@@H](O)[C@H]1C(=O)N2C(C(=O)O)=C(SCCNC=N)C[C@H]12 [IMIPENEM ANHYDROUS]
MIC (Pseudomonas aeruginosa [1]): 1.5 µg/mL (≈ 5.01 µM)
MIC (Pseudomonas aeruginosa [2]): 1.5 µg/mL (≈ 5.01 µM)
MIC (Pseudomonas aeruginosa [3]): 2 µg/mL (≈ 6.68 µM)
MIC (Pseudomonas aeruginosa [4]): 3 µg/mL (≈ 10 µM)

CO[C@@]1(NC(=O)Cc2cccs2)C(=O)N2C(C(=O)O)=C(COC(N)=O)CS[C@@H]21 [CEFOXITIN]
Activity [5]: 230 nmol
Activity [6]: 3940 nmol
MIC (Pseudomonas aeruginosa [7]): 3200 µg/mL (≈ 7490 µM)
MIC (Pseudomonas aeruginosa [8]): 800 µg/mL (≈ 1870 µM)
Activity [9]: 95 nmol
MIC (Pseudomonas aeruginosa [10]): 1200 µg/mL (≈ 2810 µM)
MIC (Pseudomonas aeruginosa [11]): 600 µg/mL (≈ 1400 µM)
MIC (Pseudomonas aeruginosa [12]): 1600 µg/mL (≈ 3740 µM)
MIC (Pseudomonas aeruginosa [13]): 3200 µg/mL (≈ 7490 µM)
Activity [14]: 1020 nmol

CCN1CCN(C(=O)N[C@@H](C(=O)N[C@@H]2C(=O)N3[C@@H]2SC(C)(C)[C@@H]3C(=O)O)c2ccccc2)C(=O)C1=O [PIPERACILLIN]
MIC (Pseudomonas aeruginosa [1]): > 256 µg/mL
MIC (Pseudomonas aeruginosa [15]): 1.5 µg/mL
MIC (Pseudomonas aeruginosa [16]): 16 µg/mL
MIC (Pseudomonas aeruginosa [17]): 1 µg/mL
Ratio (Pseudomonas aeruginosa [18]): 10
MIC (Pseudomonas aeruginosa [2]): 24 µg/mL (≈ 46.4 µM)
MIC (Pseudomonas aeruginosa [3]): 1 µg/mL (≈ 1.93 µM)
MIC (Pseudomonas aeruginosa [19]): ≥ 256 µg/mL
MIC (Pseudomonas aeruginosa [4]): 1 µg/mL (≈ 1.93 µM)

CCC(CC)C(=O)N[C@H]1/C(=N/OC(=O)Nc2ccccc2)O[C@H](CO)[C@@H](O)[C@@H]1O
Ki (Beta-hexosaminidase): 3.5 µM
